Data reported in ChEMBL document CHEMBL4052637, “Discovery and Characterization of R/S-N-3-Cyanophenyl-N'-(6-tert-butoxycarbonylamino-3,4-dihydro-2,2-dimethyl-2H-1-benzopyran-4-yl)urea, a New Histone Deacetylase Class III Inhibitor Exerting Antiproliferative Activity against Cancer Cell Lines” (J Med Chem, 2017).
Activity calls are given as the source filed them. No cut-off for these calls is given here.

How the values were obtained:
[1] = Antiproliferative activity against human U373 cells after 72 hrs by MTT assay; type: functional, cell-based, U-373MG ATCC; settings: U373 MG
Summary of the method: (§1)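 MTT assay: cells in RPMI 1640 with 10% heat-inactivated FCS at 37 °C and 5% CO2 were seeded 24 h before treatment. They were exposed 72 h to compound at 0.01–100 μM, with DMSO as solvent.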

Hs 683 [2] = assay: Antiproliferative activity against human Hs683 cells after 72 hrs by MTT assay; type: functional, cell-based; settings: Hs 683, 72 h; summary of the method: as §1
T98G = assay: Antiproliferative activity against human T98G cells after 72 hrs by MTT assay; type: functional, cell-based; summary of the method: as §1
Hs 683 [3] = assay: Cell cycle arrest in human Hs683 cells assessed as accumulation at sub-G1 phase at IC50 for MTT assay after 24 to 48 hrs by propidium iodide staining-based flow cytometry; type: functional
Summary of the method: (§2)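 Cells were exposed to compound at the IC50 for each line from the 72 h MTT assay, or to a reference HDAC inhibitor at 2 μM. Cell cycle distribution was analyzed after 24 and 48 h. Results are mean ± SD of three independent experiments, with p values against control cells.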

U-373MG ATCC [4] = assay: Cell cycle arrest in human U373 cells assessed as accumulation at sub-G1 phase at IC50 for MTT assay after 24 to 48 hrs by propidium iodide staining-based flow cytometry; type: functional; summary of the method: as §2
U-373MG ATCC [5] = assay: Cell cycle arrest in human U373 cells assessed as accumulation at G2/M phase at IC50 after 24 to 48 hrs by propidium iodide staining-based flow cytometry; type: functional; summary of the method: as §2
Hs 683 [6] = assay: Cell cycle arrest in human Hs683 cells assessed as accumulation at G2/M phase at IC50 after 24 to 48 hrs by propidium iodide staining-based flow cytometry; type: functional; summary of the method: as §2
Hs 683 [7] = assay: Cell cycle arrest in human Hs683 cells assessed as accumulation at G1 phase at IC50 after 24 to 48 hrs by propidium iodide staining-based flow cytometry; type: functional; summary of the method: as §2
[8] = biological target: T1, NAD-dependent protein deacetylase sirtuin-1 (Homo sapiens, UniProt Q96EB6); assay: Inhibition of N-terminal His-tagged recombinant human SIRT-1 expressed in Escherichia coli using Fluor-de-Lys-SIRT1 as substrate after 15 mins by fluorescence assay
T1 sequence (Q96EB6 whole entry): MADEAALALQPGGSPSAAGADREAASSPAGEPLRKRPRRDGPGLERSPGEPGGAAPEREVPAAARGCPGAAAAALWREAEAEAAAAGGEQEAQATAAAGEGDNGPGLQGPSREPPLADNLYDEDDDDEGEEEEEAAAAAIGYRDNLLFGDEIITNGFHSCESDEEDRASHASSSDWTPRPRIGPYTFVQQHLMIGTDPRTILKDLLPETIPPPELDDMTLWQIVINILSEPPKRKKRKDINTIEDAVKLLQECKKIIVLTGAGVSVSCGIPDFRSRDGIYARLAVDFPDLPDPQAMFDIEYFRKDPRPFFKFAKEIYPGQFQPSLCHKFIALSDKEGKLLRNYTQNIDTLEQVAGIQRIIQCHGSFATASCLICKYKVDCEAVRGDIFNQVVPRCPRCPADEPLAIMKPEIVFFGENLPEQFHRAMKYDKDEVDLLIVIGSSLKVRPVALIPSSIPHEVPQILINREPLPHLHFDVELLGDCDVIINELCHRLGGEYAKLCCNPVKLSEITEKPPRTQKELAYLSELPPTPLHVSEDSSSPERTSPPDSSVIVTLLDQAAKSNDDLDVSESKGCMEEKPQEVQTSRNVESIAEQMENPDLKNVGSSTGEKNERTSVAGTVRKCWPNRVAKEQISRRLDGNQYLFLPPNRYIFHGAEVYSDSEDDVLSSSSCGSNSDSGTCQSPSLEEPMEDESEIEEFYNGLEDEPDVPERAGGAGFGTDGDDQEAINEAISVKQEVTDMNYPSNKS

[9] = Selectivity index, ratio of IC50 for mouse astrocytes to IC50 for human U373 cells
[10] = Selectivity index, ratio of IC50 for mouse astrocytes to IC50 for human T98G cells
[11] = biological target: T2, NAD-dependent protein deacetylase sirtuin-2 (Homo sapiens, UniProt Q8IXJ6); assay: Inhibition of N-terminal His-tagged recombinant human SIRT-2 expressed in Escherichia coli using Fluor-de-Lys-SIRT1 as substrate after 15 mins by fluorescence assay
T2 sequence (Q8IXJ6 whole entry): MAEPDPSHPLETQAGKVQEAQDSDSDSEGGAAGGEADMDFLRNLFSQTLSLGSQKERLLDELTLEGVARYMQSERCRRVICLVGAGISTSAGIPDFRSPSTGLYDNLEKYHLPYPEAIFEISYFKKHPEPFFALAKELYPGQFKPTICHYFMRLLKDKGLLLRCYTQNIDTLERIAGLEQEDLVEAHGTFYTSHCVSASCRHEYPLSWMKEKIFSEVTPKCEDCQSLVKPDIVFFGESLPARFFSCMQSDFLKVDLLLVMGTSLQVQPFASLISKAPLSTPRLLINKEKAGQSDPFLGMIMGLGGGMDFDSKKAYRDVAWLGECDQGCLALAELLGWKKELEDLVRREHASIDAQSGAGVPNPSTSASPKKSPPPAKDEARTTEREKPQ

[12] = Selectivity index, ratio of IC50 for mouse astrocytes to IC50 for human Hs683 cells

| Compound | IC50 [1] | IC50 (Hs 683 [2]) | IC50 (T98G) | other results |
| --- | --- | --- | --- | --- |
| CC(C)(C)OC(=O)Nc1ccc2c(c1)C(NC(=O)Nc1ccc([N+](=O)[O-])cc1)CC(C)(C)O2 (racemic) | 24 µM | 20 µM | 26 µM |  |
| CC(C)(C)OC(=O)Nc1ccc2c(c1)C(NC(=O)Nc1ccc(Cl)cc1)CC(C)(C)O2 (configuration not stated) | 22 µM | 26 µM | 26 µM |  |
| COc1cccc(NC(=O)NC2CC(C)(C)Oc3ccc(NC(=O)OC(C)(C)C)cc32)c1 (racemic) | 30 µM | 37 µM | > 100 µM |  |
| CC1(C)CC(NC(=O)Nc2cccc(C#N)c2)c2cc(N)ccc2O1 (racemic) | > 100 µM | > 100 µM | > 100 µM |  |
| CC(NC(=O)c1ccccc1/N=C/c1c(O)ccc2ccccc12)c1ccccc1 (configuration not stated) [SIRTINOL] | 39.3 µM | 33.9 µM |  | Activity (Hs 683 [3]): inactive; Activity (U-373MG ATCC [4]): inactive; Activity (U-373MG ATCC [5]): Active; Activity (Hs 683 [6]): Active; Activity (Hs 683 [7]): Active |
| N#C/C(=C\c1ccc(-c2cc(Cl)ccc2Cl)o1)C(=O)Nc1cccc2ncccc12 | 47.6 µM | 80.2 µM |  | Activity (Hs 683 [3]): Active; IC50 [8]: 98.1 µM; Activity (U-373MG ATCC [4]): Active; Activity (U-373MG ATCC [5]): Active; Activity (Hs 683 [6]): Active |
| CC(C)(C)OC(=O)Nc1ccc2c(c1)C(NC(=O)Nc1ccccc1C(F)(F)F)CC(C)(C)O2 (racemic) | > 100 µM |  |  |  |
| CC(C)(C)OC(=O)Nc1ccc2c(c1)C(NC(=O)Nc1cccc(Cl)c1)CC(C)(C)O2 (configuration not stated) | 18 µM | 12 µM | 20 µM | IC50 [8]: 32.1 µM; Ratio IC50 [9]: >12; Ratio IC50 [10]: >12; IC50 [11]: 18.5 µM; Ratio IC50 [12]: >12 |
| COc1ccccc1NC(=O)NC1CC(C)(C)Oc2ccc(NC(=O)OC(C)(C)C)cc21 (racemic) | 30 µM | 59 µM | 39 µM |  |
| CC(C)(C)OC(=O)Nc1ccc2c(c1)C(NC(=O)Nc1ccc(C(F)(F)F)cc1)CC(C)(C)O2 (racemic) | 10 µM | 11 µM | 15 µM | Ratio IC50 [9]: >10; Ratio IC50 [10]: >10; Ratio IC50 [12]: >10 |
| COc1ccc(NC(=O)NC2CC(C)(C)Oc3ccc(NC(=O)OC(C)(C)C)cc32)cc1 (racemic) | 33 µM | 62 µM | 49 µM |  |
| CC(C)(C)OC(=O)Nc1ccc2c(c1)C(NC(=O)Nc1ccccc1C#N)CC(C)(C)O2 (racemic) | 45 µM | 54 µM | 67 µM |  |
| CC(C)(C)OC(=O)Nc1ccc2c(c1)C(NC(=O)Nc1ccc(C#N)cc1)CC(C)(C)O2 (configuration not stated) | 10 µM | 18 µM | 26 µM | IC50 [8]: 121 µM; Ratio IC50 [9]: >10; Ratio IC50 [10]: >10; IC50 [11]: 110 µM; Ratio IC50 [12]: >10 |
| CC1(C)CC(NC(=O)Nc2cccc(C#N)c2)c2cc(NC=O)ccc2O1 (racemic) | > 100 µM | > 100 µM | > 100 µM |  |
| CC(C)OC(=O)Nc1ccc2c(c1)C(NC(=O)Nc1cccc(C#N)c1)CC(C)(C)O2 (configuration not stated) |  |  |  | IC50 [8]: 54.8 µM; IC50 [11]: 22.7 µM |
| CC(C)(C)OC(=O)Nc1ccc2c(c1)C(NC(=O)Nc1cccc([N+](=O)[O-])c1)CC(C)(C)O2 (racemic) | 1 µM | 16 µM | 7 µM | IC50 [8]: > 200 µM; Ratio IC50 [9]: <5; Ratio IC50 [10]: <5; IC50 [11]: 99.8 µM; Ratio IC50 [12]: <5 |
| CCOC(=O)Nc1ccc2c(c1)C(NC(=O)Nc1cccc(C#N)c1)CC(C)(C)O2 (configuration not stated) |  |  |  | IC50 [8]: 109 µM; IC50 [11]: 51.1 µM |
| CC1(C)CC(NC(=S)Nc2ccc([N+](=O)[O-])cc2)c2cc(Cl)ccc2O1 (configuration not stated) |  |  |  | IC50 [8]: > 200 µM; IC50 [11]: > 200 µM |
| CC(C)(C)OC(=O)Nc1ccc2c(c1)C(NC(=O)Nc1cccc(Br)c1)CC(C)(C)O2 (racemic) | 22 µM | 18 µM | 26 µM |  |
| CC(C)(C)OC(=O)Nc1ccc2c(c1)C(NC(=O)Nc1ccccc1Cl)CC(C)(C)O2 (racemic) | 59 µM | 34 µM | 88 µM |  |
| CC(C)(C)OC(=O)Nc1ccc2c(c1)C(NC(=O)Nc1cccc(CN)c1)CC(C)(C)O2 (racemic) | > 100 µM | 95 µM | > 100 µM |  |
| CC(C)(C)OC(=O)Nc1ccc2c(c1)C(NC(=O)Nc1cccc(C(F)(F)F)c1)CC(C)(C)O2 (racemic) | 9 µM | 9 µM | 21 µM | Ratio IC50 [9]: <2; Ratio IC50 [10]: <2; Ratio IC50 [12]: <2 |
| NC(=O)C1CCCc2c1[nH]c1ccc(Cl)cc21 (configuration not stated) | 157 µM | 116 µM |  | Activity (Hs 683 [3]): inactive; Activity (U-373MG ATCC [4]): inactive; Activity (Hs 683 [7]): Active |
| CC(C)(C)OC(=O)Nc1ccc2c(c1)C(NC(=O)Nc1ccccc1[N+](=O)[O-])CC(C)(C)O2 (racemic) | 12 µM | 13 µM | 22 µM | Ratio IC50 [9]: >10; Ratio IC50 [10]: >10; Ratio IC50 [12]: >10 |
| COC(=O)Nc1ccc2c(c1)C(NC(=O)Nc1cccc(C#N)c1)CC(C)(C)O2 (configuration not stated) |  |  |  | IC50 [8]: 110 µM; IC50 [11]: 49.4 µM |
| CC(C)(C)OC(=O)Nc1ccc2c(c1)C(NC(=O)Nc1cccc(F)c1)CC(C)(C)O2 (racemic) | 20 µM | 19 µM | 26 µM |  |
| CC1(C)CC(NC(=O)Nc2cccc(C#N)c2)c2ccccc2O1 (racemic) | 38 µM | 31 µM | 32 µM |  |
| CC(C)(C)OC(=O)Nc1ccc2c(c1)C(NC(=O)Nc1cccc(N)c1)CC(C)(C)O2 (racemic) | 97 µM | 91 µM | > 100 µM |  |
